Results as given in ChEMBL document CHEMBL4004815, “(-)-Neocaryachine, an Antiproliferative Pavine Alkaloid from Cryptocarya laevigata, Induces DNA Double-Strand Breaks” (J Nat Prod, 2017).
Calls of active or inactive are those of the source. The rule behind the calls is not given here.

Tests used:
A549 = test: Antiproliferative activity against human A549 cells after 72 hrs by SRB assay; format: functional, cell-based; details: A549, 72 h
Procedure, shortened: (§1)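 Cells seeded at 4000−12 000 per well, density set by the line's doubling time. Compounds were added in DMSO, at most 0.1% v/v. After 72 h exposure, attached cells were fixed with 10% TCA, stained with 0.04% SRB, and the dye was solubilised in 10 mM Tris base. KB-VIN was maintained in 100 nM VIN.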

MDA-MB-231 = test: Antiproliferative activity against human MDA-MB-231 cells after 72 hrs by SRB assay; format: functional, cell-based; details: MDA-MB-231, 72 h; procedure, shortened: as §1
MCF7 = test: Antiproliferative activity against human MCF7 cells after 72 hrs by SRB assay; format: functional, cell-based; details: MCF7, 72 h
Procedure, shortened: as §1, with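 “base. Absorbance read at 515 nm. IC50 is 50% reduction relative to untreated cells, averaged over at least three independent experiments in duplicate.” for “base.”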

KB = test: Antiproliferative activity against human KB cells after 72 hrs by SRB assay; format: functional, cell-based; procedure, shortened: as §1
[1] = Antiproliferative activity against human KBVIN cells after 72 hrs by SRB assay; format: functional, cell-based
Procedure, shortened: as §1, with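 “base. Absorbance read at 515 nm. IC50 is 50% reduction relative to untreated cells, averaged over at least three independent experiments in duplicate.” for “base.”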

KBVIN [2] = test: Cell cycle arrest in human KBVIN cells assessed as accumulation at S phase at 20 uM after 24 to 48 hrs by propidium iodide staining-based flow cytometric method; format: functional
Procedure, shortened: (§2)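 KB-VIN cells were seeded 24 h before dosing, then exposed for 24 or 48 h, with 0.1% DMSO as the vehicle control. DNA content was stained with propidium iodide and cell-cycle distribution (sub-G1, S, G2/M) analysed by flow cytometry. Experiments were repeated at least three times.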

KBVIN [3] = test: Cell cycle arrest in human KBVIN cells assessed as increase in cell levels at sub G1 phase at 20 uM after 48 hrs by propidium iodide staining-based flow cytometric method; format: functional; procedure, shortened: as §2
Homo sapiens [4] = species: Homo sapiens; test: Induction of DNA double strand breaks in human KBVIN cells assessed as increase in gamma-H2AX positive nuclei at 20 uM after 24 hrs by DAPI staining-based confocal fluorescence microscopic method; format: cell-based
Procedure, shortened: (§3)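 KB-VIN cells on chamber slides were dosed 24 h after seeding and treated for 24 h, with 0.1% DMSO as control. Cells were fixed in ice-cold 4% paraformaldehyde/PBS and permeabilised with 0.5% Triton X-100. Staining used mouse anti-α-tubulin with FITC secondary, rabbit anti-γ-H2AX with Alexa Fluor 546 secondary, and DAPI for nuclei. Stacked confocal images were examined.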

Homo sapiens [5] = species: Homo sapiens; test: Induction of morphological changes of microtubule in human KBVIN cells at 20 uM after 24 hrs by DAPI staining-based confocal fluorescence microscopic method; format: cell-based; procedure, shortened: as §3
KBVIN [6] = test: Cell cycle arrest in human KBVIN cells at 0.3 uM after 24 hrs by propidium iodide staining-based flow cytometric method; format: functional
Procedure, shortened: (§4)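 KB-VIN (P-gp-overexpressing MDR KB subline, maintained with 100 nM vincristine) seeded 24 h before treatment. Compound exposure 24 or 48 h, vehicle 0.1% DMSO; 5-FU and CA-4 (10 nM, 24 h) served as S and G2/M arrest controls. DNA content read by propidium iodide staining and flow cytometry. Experiments repeated at least three times.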

KBVIN [7] = test: Cell cycle arrest in human KBVIN cells assessed as accumulation at sub-G1 phase at 0.3 uM after 48 hrs by propidium iodide staining-based flow cytometric method; format: functional; procedure, shortened: as §4
KBVIN [8] = test: Cell cycle arrest in human KBVIN cells assessed as accumulation at S phase at 3 to 10 uM after 24 to 48 hrs by propidium iodide staining-based flow cytometric method; format: functional; procedure, shortened: as §4
Homo sapiens [9] = species: Homo sapiens; test: Induction of DNA double strand breaks in human KBVIN cells assessed as increase in gamma-H2AX positive nuclei after 24 hrs by DAPI staining-based confocal fluorescence microscopic method; format: cell-based
Procedure, shortened: (§5)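 KB-VIN cells on chamber slides 24 h, then compound (0.3 and 3.0 µM) or 0.1% DMSO for 24 h. Fixed in ice-cold 4% paraformaldehyde/PBS, permeabilised with 0.5% Triton X-100. Stained with mouse anti-α-tubulin (FITC secondary), rabbit anti-γ-H2AX (Alexa Fluor 546 secondary) and DAPI. Imaged by confocal microscopy as stacked images.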

KBVIN [10] = test: Induction of apoptosis in human KBVIN cells assessed as nuclear fragmentation at 0.3 to 3 uM after 24 hrs by DAPI staining-based confocal fluorescence microscopic method; format: functional, cell-based; procedure, shortened: as §5
Homo sapiens [11] = species: Homo sapiens; test: Induction of morphological changes of microtubule in human KBVIN cells at 3 uM after 24 hrs by DAPI staining-based confocal fluorescence microscopic method; format: cell-based; procedure, shortened: as §5

Row | SMILES | IC50 (A549) [µM] | IC50 (MDA-MB-231) [µM] | IC50 (MCF7) [µM] | IC50 (KB) [µM] | IC50 [1] [µM] | Activity (KBVIN [2]) | Activity (KBVIN [3]) | Activity (Homo sapiens [4]) | Activity (Homo sapiens [5]) | Activity (KBVIN [6]) | Activity (KBVIN [7]) | Activity (KBVIN [8]) | Activity (Homo sapiens [9]) | Activity (KBVIN [10]) | Activity (Homo sapiens [11])
1 | C[N+]1([O-])[C@H]2Cc3cc4c(cc3[C@@H]1Cc1cc3c(cc12)OCO3)OCO4 (some centres not stated) | 29.3 | 41 | > 40 | 35.5 | > 40 | – | – | – | – | – | – | – | – | – | –
2 | COc1cc2c(cc1O)C[C@H]1c3cc4c(cc3C[C@@H]2N1C)OCO4 | 3.98 | 5.71 | 7.42 | 5.49 | 5.91 | – | – | – | – | – | – | – | – | – | –
3 | COc1cc2c(cc1O)[C@@H]1Cc3cc(OC)c(OC)cc3[C@H](C2)N1C | > 40 | > 40 | > 40 | > 40 | > 40 | – | – | – | – | – | – | – | – | – | –
4 | CN1[C@H]2Cc3cc4c(cc3[C@@H]1Cc1cc3c(cc12)OCO3)OCO4 [ESCHOLTZINE] | 8.71 | 26.1 | 26.6 | 17 | 19.8 | inactive | Active | inactive | inactive | – | – | – | – | – | –
5 | CC(=O)O[C@H]1C(=O)[C@@]2(C)[C@H]([C@H](OC(=O)c3ccccc3)[C@]3(O)C[C@H](OC(=O)[C@H](O)[C@@H](NC(=O)c4ccccc4)c4ccccc4)C(C)=C1C3(C)C)[C@]1(OC(C)=O)CO[C@@H]1C[C@@H]2O [PACLITAXEL] | – | – | 0.0104 | – | 1.93 | – | – | – | – | – | – | – | – | – | –
6 | COc1ccc2c(c1O)[C@@H]1Cc3cc4c(cc3[C@H](C2)N1C)OCO4 | 0.064 | 0.264 | 0.413 | 0.228 | 0.241 | – | – | – | – | inactive | Active | Active | Dose-dependent effect | Active | Active
